GalR3 antag – blocks the human galanin receptor 3. O60755. HEK293 GalR3-CNG cAMP membrane potential fluorescence; galR3 body fused to GalR1 C-terminus. inhibition, % at 3 µM. actives 0.44% (n = 360,000). AID 651719;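 active = inhibition above the screen-wide average plus 3 SD, cut at about 13% in these data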;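 note: forskolin and galanin both at EC90 stimulate the cells; cAMP rise reported by CNG channel membrane potential dye signal; 0% = forskolin plus galanin with DMSO and 100% = forskolin alone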
Target sequence (O60755 1-299 limits assumed): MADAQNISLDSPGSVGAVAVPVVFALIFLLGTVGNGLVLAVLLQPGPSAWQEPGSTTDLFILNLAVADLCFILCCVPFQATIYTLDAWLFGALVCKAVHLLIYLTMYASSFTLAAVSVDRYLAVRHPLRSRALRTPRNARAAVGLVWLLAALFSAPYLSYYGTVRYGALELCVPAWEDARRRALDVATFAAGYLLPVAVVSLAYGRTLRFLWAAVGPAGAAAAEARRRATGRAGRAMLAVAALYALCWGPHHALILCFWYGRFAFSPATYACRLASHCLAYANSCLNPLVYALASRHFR
MC4R barr agon – agonists of human melanocortin 4 receptor (MC4R) beta-arrestin | actives 0.98% (n = 360,000) | activation, % at 8.9 µM | U2OS MC4R beta-arrestin complementation, luminescence; percent of melanotan II response, DMSO zero | P32245;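 active = activation above a per-plate cutoff, the mean activation of sample wells on that plate plus 3 SD, cut at about 8% in these data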
Target sequence (P32245 whole entry, looked up): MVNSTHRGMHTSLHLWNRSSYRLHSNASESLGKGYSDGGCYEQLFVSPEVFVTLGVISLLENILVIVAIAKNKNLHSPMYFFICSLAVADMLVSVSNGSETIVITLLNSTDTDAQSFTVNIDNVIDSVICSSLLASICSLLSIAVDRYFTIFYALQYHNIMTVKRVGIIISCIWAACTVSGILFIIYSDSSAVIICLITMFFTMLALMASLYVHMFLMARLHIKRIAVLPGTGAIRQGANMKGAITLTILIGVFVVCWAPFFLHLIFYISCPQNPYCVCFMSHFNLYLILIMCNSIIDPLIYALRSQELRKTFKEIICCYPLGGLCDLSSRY
H9c2 TAG inh – reduces triacylglycerol accumulation in H9c2 cells; actives 0.66% (n = 230,000); AID 651582; Nile Red lipid (TAG) fluorescence; cells loaded with 200 µM oleic acid; inhibition, % at 12.5 µM;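 active = pattern-corrected inhibition of lipid staining of at least 50% with the nuclear-stain viability signal not falling by more than 50%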;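 note: 0% = DMSO wells and 100% = triacsin C control wells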
MC4R antag cAMP – antagonists of human melanocortin 4 receptor (MC4R). MC4R-expressing cells, MTII-stimulated cAMP, LANCE TR-FRET. inhibition, % at 6.5 µM. actives 0.48% (n = 360,000);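 active = inhibition above its plate's cutoff, the mean of tested wells on that plate plus 3 SD, cut at about 29% in these data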;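 note: 0% = Melanotan II alone and 100% = Melanotan II plus saturating MCL0020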
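System – human MC4R-expressing U2OS cells · Also added – Melanotan II · Dosing – one concentration, 6.5 µM nominal · Timing – 30-min compound, 1-h challenge, 1-h detection, room temperature · Measured by – Eu-cAMP/anti-cAMP TR-FRET, emission 671 nm · Replicates – singlicate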
Efflux pump inh – inhibitors of Candida antifungal efflux pumps expressed in yeast; S. cerevisiae Candida pump triplex, Nile Red efflux; inhibition, % at 10 µM; actives 0.44% (n = 330,000);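 active = plate passing quality check with inhibition over a set limit, or well fluorescence over plate mean plus 4 SD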;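 note: Nile Red retained in pooled yeast measured as flow cytometry median fluorescence; 0% = buffer negative control and 100% = Enniatin B positive control; higher means more Nile Red kept so more efflux inhibition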
Calb FLC – C. albicans growth modulation with fluconazole; C. albicans CaCi-2 + fluconazole, Alamar Blue growth, 48 h; growth inhibition, % (concentration not given with the values); actives 0.57% (n = 300,000);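 active = growth inhibition above about 58% in most replicates, limit read from the data, passing the limit was not always enough; inconclusive = exactly half the replicates above a set limit; inactive = most replicates below a set limit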;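 note: all wells also contain fluconazole at 8 µg/ml as a sub-toxic cotreatment; 0% = median of DMSO wells and 100% = median of geldanamycin control wells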
GalR3 conf – confirmation of human galanin receptor 3 antagonists. shares compounds with GalR3 antag. HEK293 GalR3 CNG cAMP biosensor, membrane potential fluorescence; galR3 fused to GalR1 carboxy tail; challenged with forskolin and galanin at EC90. inhibition, % at 3 µM. actives 59% (n = 1,600). AID 652245;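 active = inhibition above the primary screen's cutoff, the mean inhibition of all screened compounds plus 3 SD, cut at about 13% in these data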;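 note: 0% = forskolin plus galanin and 100% = forskolin alone with DMSO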
CNG parental – counter-screen for GalR3 antagonists: nonspecific agonists in parental HEK-CNG cells; shares compounds with GalR3 antag; HEK293-CNG parental cells, cAMP membrane potential fluorescence; normalised: DMSO wells 0%, forskolin wells 100%; activation, % at 3 µM; actives 10% (n = 1,600); in the data active = activation above about 1.3%
* marks the source's active call; other numbers are inactive results; ? = inconclusive; . = no result given. Only some compounds are listed: those with a hit (about 2.9% of all), similar ones and a draw of the others.

SMILES | GalR3 antag | MC4R barr agon | H9c2 TAG inh | MC4R antag cAMP | Efflux pump inh | Calb FLC | GalR3 conf | CNG parental
COc1ccc(CCCNC(=O)C2Cc3c(-c4ccccc4)ccnc3O2)cc1 (stereo not given) | -5.0 | 3.4 | 3.9 | -0.4 | . | . | . | .
c1ccc2c(c1)OCC(CNc1ncnc3sccc13)O2 (stereo not given) | 97.1* | -3.3 | . | -0.7 | -0.1 | 79.7* | 104.8* | -0.4
COc1ccc(CC2(c3ccccc3)NC(=O)NC2=O)cc1 (stereo not given) | -5.2 | -2.0 | 4.4 | -2.4 | . | . | . | .
C[C@H](CO)N1C[C@H](C)[C@@H](CN(C)C(=O)OCc2ccccc2)OCc2cn(nn2)CCCC1=O | 0.8 | -0.3 | 16.5 | 18.8 | . | . | . | .
O=C1Nc2ccccc2C1=Nc1ccc2[nH]c3ccccc3c2c1 | -2.3 | 2.3 | 4.4 | -7.2 | . | . | . | .
COc1ccc(-c2oc3ccc(N4CCOCC4)cc3c2C#CCO)cc1 | 57.3* | 0.8 | 22.2 | 19.5 | -0.1 | 30.4 | 29.6* | -0.6
CCOC(=O)C(C)CC(C)C(=O)N1CCOCCOCCN(C(=O)C(C)CC(C)C(=O)OCC)CCOCC1 (stereo not given) | 2.5 | -2.4 | 15.7 | -3.5 | 0.1 | -1.2 | . | .
COc1ccc(C2CC(=O)C(c3ccc(Cl)cc3)=CN2Cc2ccccc2)cc1 (stereo not given) | -9.5 | . | . | . | . | . | . | .
CCc1onc(C)c1C(=O)Nc1ccc2c(c1)OCO2 | . | -3.0 | 0.3 | 10.8 | 0.1 | 2.4 | 5.3 | -0.1
CC1(Oc2ccccc2-c2ccn[nH]2)CCN(Cc2ccc(OC(F)(F)F)cc2)C1 (stereo not given) | -7.4 | 5.1 | -9.4 | 3.8 | . | . | . | .
Cc1cccc(C)c1OCCn1nc(C(=O)O)c2ccccc2c1=O | 16.1* | 1.3 | 11.6 | -1.2 | 0.0 | 0.0 | 24.1* | 0.3
Cc1ccc(C2C3=C(CC(C)(C)CC3=O)N=C3c4ccccc4C(=O)C32)cc1 (stereo not given) | 15.3* | -2.4 | . | -2.5 | -0.1 | 84.8* | 30.6* | -0.2
O=C(c1ccccc1Oc1ccc(C(F)(F)F)cc1[N+](=O)[O-])N1CCOCC1 | -2.3 | -1.6 | . | 0.2 | 0.1 | -14.2 | . | .
COCCNC(=O)c1cc(-c2ccccc2)sc1N | -5.0 | . | . | . | . | . | . | .
Cc1ccc(OCC(=O)Nc2cc(S(=O)(=O)N3CCCCC3)ccc2C)c([N+](=O)[O-])n1 | 12.8* | -1.0 | . | 16.0 | -0.1 | -4.0 | 0.4 | -0.2
C1=CC2CC1CC2CN1CCN(Cc2ccccc2)CC1 (stereo not given) | . | 3.5 | 0.0 | 1.4 | 0.0 | -2.1 | 2.5 | 1.8*
Cc1ccccc1NC(=O)c1cc(S(=O)(=O)N2CCOCC2)ccc1F | 13.7* | 2.8 | . | -4.7 | 0.4 | ? | 1.9 | 0.1
CCOC(=O)CC(N)c1ccc(OC)cc1 (stereo not given) | 13.9* | -0.5 | 15.5 | 6.0 | 0.1 | -4.6 | 12.7* | -0.2
O=C(CCN1C(=O)/C(=C/c2ccc(Cl)cc2)SC1=S)Nc1cccnc1 | -7.4 | -2.7 | . | -1.4 | -0.2 | -0.7 | . | .
CCCCCNC(=O)CCCCn1c(=O)[nH]c2cc(OCC)c(OCC)cc2c1=O | -1.0 | -2.4 | 36.0 | 9.1 | 0.0 | -1.7 | . | .
O=C(Nc1ccncc1)c1ccc2c(c1)C(=O)N(C1CCCCC1)C2=O | 45.9* | 5.5 | 5.0 | 4.6 | 0.0 | 0.1 | 57.4* | -0.6
COc1ccc(NC(=O)C(c2ccccc2)n2c(=O)c(-c3ccco3)nc3ccccc32)cc1 (stereo not given) | -2.4 | . | . | . | . | . | . | .
Cc1ccc(C(C)(C)C)cc1S(=O)(=O)N1CC(=O)Nc2ccccc21 | -6.0 | 1.5 | . | -6.5 | -0.1 | -1.2 | . | .
O=C(Nc1ccccc1Cl)Nc1ccnn1C1CCN(C(=O)C2CCOC2)CC1 (stereo not given) | -2.9 | -1.0 | 2.0 | -2.8 | . | . | . | .
Cc1ccc(C(=O)OCC(=O)N2CCOCC2)cc1 | -7.7 | -0.7 | . | -0.3 | -0.1 | -6.1 | . | .
SMILES | GalR3 antag | MC4R barr agon | H9c2 TAG inh | MC4R antag cAMP | Efflux pump inh | Calb FLC | GalR3 conf | CNG parental
CC(C)(C)OC(=O)NCCCCCc1nnc(SCC(=O)Nc2cccc(Cl)c2)o1 | 17.2* | 0.7 | . | 1.5 | -0.1 | 17.2 | 77.0* | -0.6
COc1cc(C2NC(=O)NC(C)=C2C(=O)OCc2ccc(C)cc2)cc(OC)c1O (stereo not given) | 15.5* | -0.4 | . | 4.0 | 0.0 | -7.6 | 13.5* | 0.0
COc1ccccc1CNC(=O)C1CC(c2ccccc2[N+](=O)[O-])=NO1 (stereo not given) | . | 0.8 | . | -4.9 | 0.0 | -1.9 | 8.8 | 0.3
C[C@]12c3[nH]c4cc(-c5ccco5)ccc4c3CCN1C(=O)[C@@H](CC(=O)NCCCn1ccnc1)C[C@@H]2C(=O)N1CCCCC1 | -3.5 | -0.5 | 6.3 | 3.1 | 0.2 | . | . | .
C=CCC1(CC=C)CCCN1C(=O)c1cc(COc2cncc(Cl)c2)on1 | 45.4* | 1.8 | -23.4 | 20.3 | 0.0 | -33.6 | 62.4* | 0.9
CC(C)n1c(=S)[nH]c2scc(-c3cccs3)c2c1=O | 13.2* | -1.6 | 8.3 | 8.9 | 0.1 | 47.1 | 1.6 | 0.2
COc1ccccc1S(=O)(=O)N(C)C[C@@H]1OCc2cnnn2CCCC(=O)N([C@@H](C)CO)C[C@@H]1C | -6.4 | -1.1 | -3.2 | 6.8 | . | . | . | .
O=C(O)c1nn(CCSc2ccccc2F)c(=O)c2ccccc12 | 26.6* | 1.0 | -22.8 | 1.4 | 0.0 | -7.5 | 9.2 | 0.2
COc1ccccc1OCC(=O)NCCC1=CCCCC1 | . | 2.7 | . | 16.1 | 0.0 | 6.4 | 2.7 | 0.5
COc1cc(NC(=O)c2cc(C)on2)cc(OC)c1OC | . | -1.3 | . | 10.5 | 0.0 | 4.9 | . | .
C=CC[n+]1c(/C=C2\C=Cc3cc(C)ccc3N2CC)ccc2ccccc21 | 45.2* | -4.4 | -6.3 | -24.9 | 0.1 | ? | 64.2* | 6.1*
COc1ccc(-c2cn(-c3ccc(C)c(Cl)c3)c(=S)[nH]2)cc1OC | 40.8* | 0.4 | . | 3.5 | 1.1 | 9.4 | 102.1* | -1.8
CN(C)S(=O)(=O)c1ccc(Cl)c(C(=O)NCCNC(=O)c2cc(S(=O)(=O)N(C)C)ccc2Cl)c1 | 12.7* | 1.1 | . | 10.0 | 0.1 | . | 8.2 | 0.3
CC1CCCCN1S(=O)(=O)c1ccc(S(=O)(=O)N(Cc2ccccc2)Cc2ccco2)cc1 (stereo not given) | 12.8* | -2.2 | . | 9.7 | 0.0 | -3.3 | 11.0 | -0.8
CCn1c(=O)[nH]c(=O)c2c(N)c(C(=O)c3ccccc3OC)sc21 | 14.7* | -0.8 | . | -21.4 | 0.1 | 2.7 | -0.5 | 0.8
CCN(CC)CC(O)CNc1ccnc2c(Cl)ccc(Cl)c12 (stereo not given) | -7.1 | -0.8 | -1.5 | -0.1 | . | . | . | .
CCCCOc1ccc([N+](=O)[O-])cc1C(=O)O | 16.7* | 3.0 | -14.2 | -10.6 | 0.1 | -2.4 | 2.2 | 0.4
COCCCNC(=O)c1cc2cc(Br)ccc2oc1=O | 33.6* | -1.6 | -15.3 | -0.3 | -0.2 | -3.3 | 0.4 | 0.2
O=C(C(=Cc1ccc(F)cc1)C(=O)c1ccccc1)c1ccccc1 | -8.8 | . | . | . | . | . | . | .
O=C1NC[C@H](Cc2ccc(O)cc2)N(C[C@@H]2CCCN2C[C@H](Cc2ccc(O)cc2)N2C[C@H](Cc3ccccc3)N(CCc3ccccc3)C(=O)C2=O)C1=O | 1.3 | . | . | . | . | . | . | .
